Reference: ChEMBL document CHEMBL1156759, “Identification and optimization of inhibitors of Trypanosomal cysteine proteases: cruzain, rhodesain, and TbCatB” (J Med Chem, 2010)
Activity calls are given as the source filed them. The calls are words filed in the database; no cut-off is given here.

Legend:
[1] = target: T1, Cruzipain (Trypanosoma cruzi, UniProt P25779); assay: Inhibition of recombinant Trypanosoma cruzi cruzain after 5 mins by spectrofluorimetric analysis
Method in brief: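 Recombinant cruzain at 4 nM (activated procruzain, anion-exchange purified) in 100 mM sodium acetate pH 5.5, 5 mM DTT, 0.001% Triton X-100. Preincubated 5 min at room temperature with compound in DMSO, then Z-Phe-Arg-AMC 10 μM. Fluorescence rate read at ex 355/em 460 nm; DMSO controls; IC50 by curve fitting.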

[2] = Inhibition of recombinant Trypanosoma brucei cathepsin B after 5 mins by spectrofluorimetric analysis
Method in brief: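 Recombinant TbCatB at 258 nM in 100 mM sodium acetate pH 5.5, 5 mM DTT, 0.001% Triton X-100, preincubated with compound in DMSO for 5 min at room temperature. Z-Phe-Arg-AMC 10 μM added to start. Rate of fluorescence rise read at ex 355/em 460 nm; DMSO control wells; IC50 from curve fitting.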

[3] = Inhibition of recombinant Trypanosoma brucei rhodesain after 5 mins by spectrofluorimetric analysis
Method in brief: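 Recombinant rhodesain, 4 nM, preincubated 5 min at room temperature with compound (DMSO) in 100 mM sodium acetate pH 5.5, 5 mM DTT, 0.001% Triton X-100. Reaction started with 10 μM Z-Phe-Arg-AMC; rate of AMC fluorescence increase read at ex 355/em 460 nm. IC50 from curve fitting; DMSO-only wells as positive control.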

[4] = target: T1, Cruzipain; assay: Inhibition of Trypanosoma cruzi cruzain after 15 mins
Method in brief: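 Cruzain at 1.5 nM final in 100 mM acetate pH 5.5, 5 mM DTT, 0.01% Triton X-100; compounds as serial 2-fold dilutions pin-transferred in DMSO. 15 min room-temperature preincubation, then Z-FR-AMC 2 μM final. Kinetic fluorescence read at ex 340/em 450 nm. Percent inhibition from the first 60 s signal change versus no-enzyme and uninhibited controls (48 wells each).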

[5] = system: Trypanosoma cruzi; assay: Antitrypanosomal activity against Trypanosoma cruzi Y trypomastigotes infected in mouse J774 cells at 5 uM after 27 days medium replaced every 48 hrs; format: functional, organism-based
Method in brief: (§1)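 Irradiated (1000 rad) J774 macrophages plated overnight, infected 2 h with Y strain trypomastigotes, parasites removed, then cultured in RPMI-1640 with compound (n = 3); untreated infected and 10 μM K777 controls per experiment. Medium replaced every 48 h over 27 days; daily phase-contrast microscopy (400×) for free trypomastigotes and host toxicity; cultures kept 14 further days to confirm cure.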

[6] = system: Trypanosoma cruzi; assay: Antitrypanosomal activity against Trypanosoma cruzi Y trypomastigotes infected in mouse J774 cells at 1 uM after 27 days medium replaced every 48 hrs; format: functional, organism-based; method in brief: as §1
[7] = system: J774; assay: Cytotoxicity against mouse J774 cells at 10 uM; format: cell-based; conditions: j774, 10 µM
Method in brief: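 Irradiated (1000 rad) J774 macrophages plated overnight and infected 2 h with Y strain T. cruzi trypomastigotes. After parasite removal, cultured in RPMI-1640 with compound (n = 3), medium changed every 48 h, for 27 days. Toxicity to host cells (granulation, detachment, death) scored daily by phase-contrast microscopy at 400×.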

[8] = target: Caspase-6 (Homo sapiens, UniProt P55212); assay: Inhibition of human Caspase 6
Method in brief: (§2)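 Profiling panel run externally as 10-dose, 3-fold serial dilutions of compound. Protease activity followed as a time course of fluorescence increase from a fluorescently labeled peptide substrate. The initial linear slope (signal/min) was analysed.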

[9] = target: T2, Papain (Carica papaya, UniProt P00784); assay: Inhibition of papaya papain; method in brief: as §2
T2 sequence (P00784 whole entry): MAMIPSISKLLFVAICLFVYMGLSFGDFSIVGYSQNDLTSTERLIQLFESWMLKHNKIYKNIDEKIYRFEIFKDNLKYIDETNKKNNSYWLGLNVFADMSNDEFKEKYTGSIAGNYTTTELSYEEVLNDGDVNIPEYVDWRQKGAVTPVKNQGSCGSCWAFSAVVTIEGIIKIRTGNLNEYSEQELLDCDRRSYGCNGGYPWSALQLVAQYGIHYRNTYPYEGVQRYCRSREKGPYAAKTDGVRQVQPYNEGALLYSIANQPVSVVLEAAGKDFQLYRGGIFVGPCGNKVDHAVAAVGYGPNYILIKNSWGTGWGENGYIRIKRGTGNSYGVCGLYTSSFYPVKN

[10] = organism: Canis familiaris; assay: Toxicity in dog; format: organism-based, Canis lupus familiaris; conditions: in vivo
[11] = target: Caspase-14 (Homo sapiens, UniProt P31944); assay: Inhibition of human Caspase 14; method in brief: as §2
[12] = target: Procathepsin L (Homo sapiens, UniProt P07711); assay: Inhibition of human Cathepsin L; method in brief: as §2
[13] = organism: Rattus norvegicus; assay: Toxicity in rat; format: organism-based; conditions: in vivo
[14] = organism: Mus musculus; assay: Toxicity in mouse; format: organism-based; conditions: in vivo
[15] = target: Cathepsin Z (Homo sapiens, UniProt Q9UBR2); assay: Inhibition of human Cathepsin X/Z; method in brief: as §2
[16] = target: Cathepsin S (Homo sapiens, UniProt P25774); assay: Inhibition of human Cathepsin S; method in brief: as §2
[17] = target: Tissue-type plasminogen activator (Homo sapiens, UniProt P00750); assay: Inhibition of human tPA; method in brief: as §2
[18] = target: T3, Cathepsin L2 (Homo sapiens, UniProt O60911); assay: Inhibition of human Cathepsin V; method in brief: as §2
T3 sequence (O60911 whole entry): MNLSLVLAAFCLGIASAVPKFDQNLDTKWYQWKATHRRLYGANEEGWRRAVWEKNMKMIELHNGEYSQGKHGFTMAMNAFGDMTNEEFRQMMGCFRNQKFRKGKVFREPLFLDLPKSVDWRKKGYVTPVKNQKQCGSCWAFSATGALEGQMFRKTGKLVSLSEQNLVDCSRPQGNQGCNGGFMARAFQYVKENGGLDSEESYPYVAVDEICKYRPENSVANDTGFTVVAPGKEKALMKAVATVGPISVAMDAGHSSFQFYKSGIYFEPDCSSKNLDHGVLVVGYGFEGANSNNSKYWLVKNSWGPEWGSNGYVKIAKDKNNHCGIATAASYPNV

[19] = target: T4, Pro-cathepsin H (Homo sapiens, UniProt P09668); assay: Inhibition of human Cathepsin H; method in brief: as §2
T4 sequence (P09668 whole entry): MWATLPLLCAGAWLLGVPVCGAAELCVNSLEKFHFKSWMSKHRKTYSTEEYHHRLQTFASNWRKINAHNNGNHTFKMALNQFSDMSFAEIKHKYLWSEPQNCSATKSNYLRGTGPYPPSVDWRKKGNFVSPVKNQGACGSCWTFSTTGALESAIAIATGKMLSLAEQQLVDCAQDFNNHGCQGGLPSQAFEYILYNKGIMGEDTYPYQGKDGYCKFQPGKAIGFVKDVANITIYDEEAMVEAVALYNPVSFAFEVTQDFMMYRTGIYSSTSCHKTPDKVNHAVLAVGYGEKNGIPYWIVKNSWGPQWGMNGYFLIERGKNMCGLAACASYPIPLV

[20] = target: T5, Cathepsin K (Homo sapiens, UniProt P43235); assay: Inhibition of human Cathepsin K/O2; method in brief: as §2
T5 sequence (P43235 whole entry): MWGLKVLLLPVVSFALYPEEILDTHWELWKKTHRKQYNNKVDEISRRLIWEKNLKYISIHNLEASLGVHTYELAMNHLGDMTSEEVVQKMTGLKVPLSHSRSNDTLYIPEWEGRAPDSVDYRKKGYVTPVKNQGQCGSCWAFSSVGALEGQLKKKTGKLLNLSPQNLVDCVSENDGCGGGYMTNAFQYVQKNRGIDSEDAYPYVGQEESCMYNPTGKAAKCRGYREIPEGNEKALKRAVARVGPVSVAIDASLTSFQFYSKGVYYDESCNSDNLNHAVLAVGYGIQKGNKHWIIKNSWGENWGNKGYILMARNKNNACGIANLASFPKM

[21] = system: Trypanosoma cruzi; assay: Antitrypanosomal activity against Trypanosoma cruzi Y trypomastigotes infected in mouse J774 cells at 10 uM after 27 days medium replaced every 48 hrs; format: functional, organism-based; method in brief: as §1

T1 sequence (P25779 whole entry): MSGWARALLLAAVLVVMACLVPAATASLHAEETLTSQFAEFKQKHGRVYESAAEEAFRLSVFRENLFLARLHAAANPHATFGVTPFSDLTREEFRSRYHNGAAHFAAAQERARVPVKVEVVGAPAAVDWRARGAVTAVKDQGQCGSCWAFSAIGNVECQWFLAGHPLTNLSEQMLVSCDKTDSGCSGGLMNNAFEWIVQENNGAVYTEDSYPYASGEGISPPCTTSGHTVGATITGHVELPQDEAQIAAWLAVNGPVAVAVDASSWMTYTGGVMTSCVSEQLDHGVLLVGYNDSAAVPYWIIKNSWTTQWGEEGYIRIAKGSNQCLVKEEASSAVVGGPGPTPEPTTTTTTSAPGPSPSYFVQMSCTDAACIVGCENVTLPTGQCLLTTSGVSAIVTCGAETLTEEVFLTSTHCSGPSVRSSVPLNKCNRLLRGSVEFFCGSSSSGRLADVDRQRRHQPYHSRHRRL
Chain of Caspase-14 (P31944 6-146 limits assumed): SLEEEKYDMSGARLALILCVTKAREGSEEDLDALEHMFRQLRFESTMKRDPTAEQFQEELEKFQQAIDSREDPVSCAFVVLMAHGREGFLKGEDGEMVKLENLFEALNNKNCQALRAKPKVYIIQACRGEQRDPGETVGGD
Chain of Caspase-14 (P31944 153-242 limits assumed): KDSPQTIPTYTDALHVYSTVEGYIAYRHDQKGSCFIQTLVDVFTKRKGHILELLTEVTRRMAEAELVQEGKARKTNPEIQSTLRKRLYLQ
Chain of Cathepsin S (P25774 whole entry): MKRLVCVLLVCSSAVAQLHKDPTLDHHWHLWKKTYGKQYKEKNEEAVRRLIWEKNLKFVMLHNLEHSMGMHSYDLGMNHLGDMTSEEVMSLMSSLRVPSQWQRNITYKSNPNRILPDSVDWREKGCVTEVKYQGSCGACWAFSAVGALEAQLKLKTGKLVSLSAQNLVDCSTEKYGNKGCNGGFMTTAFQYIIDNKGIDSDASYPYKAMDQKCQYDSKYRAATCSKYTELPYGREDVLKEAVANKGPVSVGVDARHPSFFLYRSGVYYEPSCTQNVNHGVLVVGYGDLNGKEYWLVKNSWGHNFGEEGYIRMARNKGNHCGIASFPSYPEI
Chain of Cathepsin Z (Q9UBR2 whole entry): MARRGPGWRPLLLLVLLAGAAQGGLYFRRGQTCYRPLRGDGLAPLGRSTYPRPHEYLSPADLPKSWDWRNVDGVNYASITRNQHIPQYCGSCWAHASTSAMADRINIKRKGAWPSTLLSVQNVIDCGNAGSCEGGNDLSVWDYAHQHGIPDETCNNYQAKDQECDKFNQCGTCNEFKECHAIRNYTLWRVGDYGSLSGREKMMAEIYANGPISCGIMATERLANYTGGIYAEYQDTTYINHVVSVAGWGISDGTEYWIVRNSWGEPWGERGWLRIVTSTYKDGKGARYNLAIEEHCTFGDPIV
Chain of Caspase-6 (P55212 24-179 limits assumed): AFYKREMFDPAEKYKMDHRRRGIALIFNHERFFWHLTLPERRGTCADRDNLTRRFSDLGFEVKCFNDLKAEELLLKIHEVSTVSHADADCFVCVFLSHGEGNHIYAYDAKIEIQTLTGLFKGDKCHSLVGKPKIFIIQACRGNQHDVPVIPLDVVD
Chain of Caspase-6 (P55212 194-293 limits assumed): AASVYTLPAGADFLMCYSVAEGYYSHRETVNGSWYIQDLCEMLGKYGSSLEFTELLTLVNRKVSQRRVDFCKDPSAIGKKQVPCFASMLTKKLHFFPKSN
Chain of Tissue-type plasminogen activator (P00750 whole entry): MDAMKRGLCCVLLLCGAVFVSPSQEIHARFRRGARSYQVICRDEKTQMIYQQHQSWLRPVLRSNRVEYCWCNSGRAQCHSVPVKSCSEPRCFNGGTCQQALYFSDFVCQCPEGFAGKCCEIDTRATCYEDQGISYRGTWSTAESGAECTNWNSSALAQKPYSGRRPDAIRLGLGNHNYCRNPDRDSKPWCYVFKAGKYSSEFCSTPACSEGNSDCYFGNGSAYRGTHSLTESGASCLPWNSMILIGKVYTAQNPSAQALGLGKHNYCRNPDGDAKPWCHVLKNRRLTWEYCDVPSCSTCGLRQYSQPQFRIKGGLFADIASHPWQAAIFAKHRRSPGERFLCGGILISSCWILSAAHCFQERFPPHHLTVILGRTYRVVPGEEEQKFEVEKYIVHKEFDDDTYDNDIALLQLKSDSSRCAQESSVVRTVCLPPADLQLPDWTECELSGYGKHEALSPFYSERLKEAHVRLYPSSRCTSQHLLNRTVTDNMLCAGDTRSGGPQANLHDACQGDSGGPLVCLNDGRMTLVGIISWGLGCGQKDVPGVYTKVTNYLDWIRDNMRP
Chain of Procathepsin L (P07711 whole entry): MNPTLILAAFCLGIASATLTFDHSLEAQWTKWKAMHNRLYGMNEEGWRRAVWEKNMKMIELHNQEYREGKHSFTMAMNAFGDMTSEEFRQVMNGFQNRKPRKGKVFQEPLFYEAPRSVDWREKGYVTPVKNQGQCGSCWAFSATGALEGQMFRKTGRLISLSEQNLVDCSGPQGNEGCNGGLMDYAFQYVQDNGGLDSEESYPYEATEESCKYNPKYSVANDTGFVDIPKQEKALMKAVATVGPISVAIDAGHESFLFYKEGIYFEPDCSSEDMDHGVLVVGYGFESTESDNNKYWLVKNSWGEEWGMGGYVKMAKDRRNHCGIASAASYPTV

Row | Structure (SMILES) | IC50 [1] [µM] | IC50 [2] [µM] | IC50 [3] [µM] | IC50 ([4]; read-out: IC50) [µM] | also measured
1 | N#Cc1nc(Nc2ccc(F)cc2)nc(NC2CCCC2)n1 | 0.03 | > 1 | 0.04 | 0.126 | –
2 | N#Cc1nc(Nc2cccc(C(F)(F)F)c2)nc(NC2CCCC2)n1 | 0.04 | > 10 | 0.07 | – | Activity [5]: inactive; IC50 [4]: Not Active; Activity [6]: inactive; Activity [7]: Toxic
3 | N#Cc1nc(Nc2ccc(Br)cc2)nc(NC2CCCC2)n1 | 0.06 | > 10 | 0.1 | 1.12 | –
4 | CCNc1nc(C#N)nc2c1ncn2-c1cccc(Cl)c1 | – | – | – | 0.063 | –
5 | N#Cc1nc(NCCO)nc(Nc2ccccc2)n1 | – | – | – | 1.58 | –
6 | N#Cc1nc(NCC(F)F)nc(Nc2cc(F)cc(F)c2)n1 | 0.001 | 1 | < 0.006 | 0.025 | –
7 | N#Cc1nc(Nc2cc(Cl)cc(Cl)c2)nc(NC2CCCC2)n1 | 0.01 | > 10 | 0.03 | 0.398 | Activity [5]: inactive; Activity [6]: inactive; Activity [7]: Toxic
8 | N#Cc1nc(Nc2cccc(Cl)c2)nc(NC2CCCC2)n1 | 0.002 | > 100 | 0.006 | 0.079 | IC50 [8]: 5.13 µM; IC50 [9]: 0.513 µM; Activity [10]: Non-toxic; IC50 [11]: 14.1 µM; IC50 [12]: 0.309 µM; Activity [13]: Non-toxic; Activity [14]: Non-toxic; Activity [5]: inactive; IC50 [15]: 6.46 µM; IC50 [16]: 6.46 µM; IC50 [17]: 0.851 µM; IC50 [18]: 0.832 µM; IC50 [19]: 14.5 µM; IC50 [20]: 0.0174 µM; Activity [6]: inactive; Activity [7]: Toxic
9 | N#Cc1nc(Nc2ccccc2)nc(NC2CCCC2)n1 | – | – | – | 0.71 | –
10 | N#Cc1nc(NCC(F)F)c2ncn(-c3cc(F)cc(F)c3)c2n1 | – | – | – | 0.05 | –
11 | N#Cc1nc(Nc2cccc(F)c2)nc(NC2CCCC2)n1 | 0.01 | > 1 | 0.02 | 0.079 | –
12 | CCn1cnc2c(Nc3cccc(Cl)c3)nc(C#N)nc21 | 0.0004 | > 100 | 0.01 | 0.018 | Activity [21]: inactive
13 | Cc1cccc(Nc2nc(C#N)nc(NC3CCCC3)n2)c1 | 0.03 | 6 | 0.05 | 0.126 | Activity [5]: inactive; Activity [6]: inactive; Activity [7]: Toxic
14 | CCCCNc1nc(C#N)nc(Nc2ccccc2)n1 | – | – | – | 0.89 | –
15 | CC(C)Nc1nc(C#N)nc(Nc2ccccc2)n1 | – | – | – | 0.89 | –
16 | N#Cc1nc(NC2CCCC2)c2ncn(-c3cc(F)cc(F)c3)c2n1 | – | – | – | 0.316 | –
17 | N#Cc1nc(NCCCCO)nc(Nc2ccccc2)n1 | – | – | – | 0.89 | –
18 | N#Cc1nc(Nc2cccc([N+](=O)[O-])c2)nc(NC2CCCC2)n1 | 0.001 | > 1 | 0.008 | 0.063 | –
19 | CCNc1nc(C#N)nc(Nc2ccccc2)n1 | – | – | – | 0.71 | –
20 | CNc1nc(C#N)nc(Nc2ccccc2)n1 | – | – | – | 1.26 | –
21 | CC(C)CNc1nc(C#N)nc(Nc2ccccc2)n1 | – | – | – | 0.89 | –
22 | CCOc1nc(C#N)nc(N2CCCCC2)n1 | 0.09 | > 1 | 0.3 | – | –
23 | N#Cc1nc(Nc2cccc(-c3ccccc3)c2)nc(NC2CCCC2)n1 | 0.05 | > 10 | 0.03 | 2.24 | Activity [5]: inactive; Activity [6]: inactive; Activity [7]: Toxic
24 | N#Cc1nc(Nc2cc(F)cc(F)c2)c2ncn(C3CCCC3)c2n1 | – | – | – | 0.018 | –
25 | N#Cc1nc(NCC2CC2)nc(Nc2ccccc2)n1 | – | – | – | 0.89 | –
26 | N#Cc1nc(NCC(F)F)c2ncn(-c3cccc(Cl)c3)c2n1 | – | – | – | 0.071 | –
27 | CCCNc1nc(C#N)nc(Nc2ccccc2)n1 | – | – | – | 0.79 | –
28 | N#Cc1nc(Nc2cccc(Cl)c2)c2ncn(C3CCCC3)c2n1 | 0.0003 | > 10 | < 0.006 | 0.04 | Activity [21]: inactive
29 | N#Cc1nc(Nc2ccccc2)nc(NC2CCCCC2)n1 | – | – | – | 1.41 | –
